ADAM17 inh: inhibits human ADAM17. recombinant ADAM17, EDANS/DABCYL FRET peptide cleavage. AID 720648. 0.83% of 370,000 active. inhibition, % at 6.95 µM;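 active means inhibition above the mean of compounds lying between control limits plus 3 SD, set per campaign, cut at about 8.5% in these data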
V-ATPase pH: alters yeast V-ATPase proton transport. S. cerevisiae, pHLuorin cytosolic pH fluorescence. AID 504577. response, % at 10 µM. 0.37% of 350,000 active; in the data active means response mostly above about 7.3%, no sharp cut-off; inactive means mostly below about 5.4%; further: actives read high
Hep lipid drop: hepatic lipid droplet formation modulation. AML12 mouse hepatocytes, oleate lipid droplets, BODIPY imaging. inhibition, % at 6.5 µM. 0.4% of 240,000 active;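 active means lipid droplet intensity inhibited by at least 50%, with more than 500 cells counted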
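Assay system: AML12 hepatocytes (mouse); Probe or stimulus: oleic acid at 100 µM to induce lipid droplet formation; Dosing: compound at 6.5 µM only; Schedule: compound with oleate, overnight; Detection: fluorescence imaging, 20x objective, two fields per well; Measure: % inhibition of lipid droplet signal.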
ADAM10 inh: ADAM10 inhibition, QFRET primary screen; 0.62% of 370,000 active; inhibition, % at 7 µM; O14672; recombinant ADAM10, EDANS/DABCYL FRET peptide cleavage, 3 h;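 active means inhibition above a per-campaign cutoff equal to the mean of compounds falling between control-based bounds plus 3 SD, cut at about 20% in these data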
Target sequence (O14672 214-748 limits assumed): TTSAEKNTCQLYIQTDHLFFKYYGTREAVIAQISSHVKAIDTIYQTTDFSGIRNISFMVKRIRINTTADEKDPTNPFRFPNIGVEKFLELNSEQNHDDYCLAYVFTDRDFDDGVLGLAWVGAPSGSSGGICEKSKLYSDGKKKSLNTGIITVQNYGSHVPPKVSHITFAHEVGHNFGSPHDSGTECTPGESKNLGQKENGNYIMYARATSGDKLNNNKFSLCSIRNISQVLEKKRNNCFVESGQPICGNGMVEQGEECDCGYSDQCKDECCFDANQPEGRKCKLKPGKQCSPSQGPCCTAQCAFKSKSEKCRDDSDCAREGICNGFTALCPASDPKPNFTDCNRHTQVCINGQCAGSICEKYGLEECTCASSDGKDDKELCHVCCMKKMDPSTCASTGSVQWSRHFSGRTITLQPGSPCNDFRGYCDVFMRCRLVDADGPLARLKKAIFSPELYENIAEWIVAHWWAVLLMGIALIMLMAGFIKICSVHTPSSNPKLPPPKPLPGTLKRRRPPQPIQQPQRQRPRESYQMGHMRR
aDG glyco act: alpha-DG glycosylation activation; 0.22% of 360,000 active; activation, % at 10 µM; AID 624168; Pro5-aDG cells, alpha-DG glycosylation AlphaScreen (IIH6); 0% Pro5, 100% B10-LARGE cell signal;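 active means activation of at least 8% versus controls, or a plate z-score of at least 8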;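 further: Pro5 are CHO cells carrying HIG-tagged alpha-DG that lacks glycosylation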
MPTP inh: inhibitors of mitochondrial permeability transition pore. isolated mouse mitochondria, Ca2+ swelling absorbance, 30 min. inhibition, % at 10 µM. 1.4% of 360,000 active;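 active means inhibition of 50% or more, scaled per plate between neutral and stimulator controls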
Rh123 counter: Rhodamine 123 counter-screen of mitochondrial pore hits; isolated mitochondria, membrane potential, Rhodamine 123 fluorescence; 78% of 5,000 active; shares compounds with MPTP inh; inhibition, % at 10 µM; in the data active means inhibition above about 22%
MPTP swell DR: dose response confirmation of mitochondrial permeability transition pore inhibitors; IC50, µM; 58% of 780 active; isolated mitochondria swelling, absorbance; shares compounds with MPTP inh; in the data active means IC50 below about 20 µM
MPTP cs DR: active in counter-screen for permeability transition pore inhibitors | shares compounds with MPTP inh | isolated mitochondria counterscreen, fluorescence read-out | IC50, µM | 49% of 780 active | AID 651564; in the data active means IC50 below about 80 µM
Each line names hits and unclear results; the compound was inactive in the other large screens (follow-up assays come after a bar, where shown). The list is not random: actives were taken first. Their share in the collection is about 3.1%.

O=C(/C(N=Nc1cccc(C(F)(F)F)c1)=C(/O)c1cccs1)C(F)(F)F	MPTP inh 86 | Rh123 counter 82
COC(=O)[C@]12C[C@H](CC(=O)NCCC(C)C)C(=O)N(Cc3ccccc3)C1=C[C@H](COCc1ccccc1)O[C@@H]2C	none (no result: V-ATPase pH, Hep lipid drop, aDG glyco act, MPTP inh)
O=C(Nc1ccc(Cl)cc1)Nc1csc([N+](=O)[O-])c1	MPTP inh 79 | Rh123 counter 78
N=c1c2c(-c3ccccc3)c(-c3ccccc3)n(Cc3ccco3)c2ncn1CCCN1CCOCC1	MPTP inh 71 | Rh123 counter inactive
C[C@H]1COc2cc(Br)ccc2S(=O)(=O)N1Cc1cn(CCC2OCCCO2)nn1	none (no result: V-ATPase pH, Hep lipid drop, aDG glyco act, MPTP inh)
COC(=O)c1cc(CSc2nc3ccccc3[nH]2)oc1C	MPTP inh 82 | Rh123 counter 40
Cc1ccc(-n2cc(CNCCc3ncc(C)[nH]3)c(-c3ccc(F)cc3)n2)cc1	aDG glyco act 11.4, MPTP inh 91.4 | Rh123 counter inactive | MPTP swell DR 4.2 | MPTP cs DR 56.8
O=C(Nc1cc(Cl)cc(Cl)c1)Nc1cnccn1	MPTP inh 62 | Rh123 counter 101
CCc1cc(=O)oc2cc(C)cc(OCC(=O)NC3CC3)c12	none
COc1ccc(CN2CCC(CO)(CCOc3ccccc3)CC2)cc1C	MPTP inh 68 | Rh123 counter inactive | MPTP swell DR 20 | MPTP cs DR inactive
CCN(CC)c1ccc(C=C2SC(=S)NC2=O)cc1	MPTP inh 64 (no result: Hep lipid drop) | Rh123 counter 78
Cc1ccc2[nH]c(O)c(N=Nc3ccccc3C)c2c1	MPTP inh 66 | Rh123 counter inactive | MPTP swell DR inactive | MPTP cs DR inactive
CN(C(=O)COc1ccccc1C(=O)NCCOc1ccccc1)c1ccccc1	MPTP inh 51 | Rh123 counter 31
CC(C)(C)c1ccc(C(=O)NCCCN2CCN(CCCNC(=O)c3ccc(C(C)(C)C)cc3)CC2)cc1	MPTP inh 87 | Rh123 counter 86
COc1ccc(-c2sc(NC(C)=O)nc2-c2ccccc2)cc1	none
Cc1ccc(S(=O)(=O)Nc2ccccc2O)cc1	none (no result: V-ATPase pH, Hep lipid drop)
COc1ccc2c(c1)C(c1ccc(C)o1)=NNC(c1ccccc1)=N2	none
Cc1ccccc1NS(=O)(=O)c1cc(C(=O)NCc2ccco2)ccc1C	none
CCN(CC)c1ccc2nc3c4ccccc4c(=O)cc-3oc2c1	none (no result: V-ATPase pH, aDG glyco act, MPTP inh)
CCCc1cc(=O)oc2cc(C)cc(O)c12	MPTP inh 78 | Rh123 counter 78
Cc1ccc(S(=O)(=O)N2CCCC(C(=O)NC3=NCCS3)C2)cc1 (stereo unspecified)	MPTP inh 70 | Rh123 counter inactive | MPTP swell DR inactive | MPTP cs DR inactive
Cc1ccc(C(CNS(=O)(=O)c2ccccc2)N2CCN(C)CC2)cc1 (stereo unspecified)	none (no result: Hep lipid drop)
C=CCC[C@H](Cc1ccc(F)cc1)C(=O)OC[C@H](Cc1c[nH]c2ccccc12)NC(=O)[C@@H](CC=C)CC(=O)N[C@@H](CO)Cc1ccccc1	none (no result: Hep lipid drop)
CCOC(=O)c1cccc(NC(=O)CN(C)S(=O)(=O)c2cc3ccccc3s2)c1	none (no result: V-ATPase pH, Hep lipid drop, aDG glyco act, MPTP inh)
C[C@@H]1COc2cc(Br)ccc2S(=O)(=O)N1Cc1cn(Cc2ccc(F)cc2)nn1	none (no result: V-ATPase pH, Hep lipid drop, aDG glyco act, MPTP inh)
OCC1CCN(Cc2cn(Cc3ccccc3)nc2-c2cc3ccccc3o2)CC1	MPTP inh 52 | Rh123 counter inactive | MPTP swell DR 18 | MPTP cs DR inactive
CC(=O)CC[C@@H]1CC[C@]2(CCCN(C(=O)C3CCCCC3)C2)O1	none (no result: V-ATPase pH, Hep lipid drop, aDG glyco act, MPTP inh)
CCC[C@H]1[C@@H](NC(=O)Nc2ccc3c(c2)OCO3)CC[C@@]23CCCN2C(=O)CCC[C@@H]13	none (no result: V-ATPase pH, Hep lipid drop, aDG glyco act, MPTP inh)
O=C(Nn1c(C2CCCCC2)nc2ccccc2c1=O)c1ccc(Cl)c([N+](=O)[O-])c1	MPTP inh 72 | Rh123 counter 83
CC(C)c1ccc(OCc2ccc(C(=O)N3CCCC3)o2)cc1	MPTP inh 84 | Rh123 counter inactive | MPTP swell DR 12 | MPTP cs DR 18
CCNc1ccc(S(=O)(=O)NCCN(C)C)cc1[N+](=O)[O-]	none
COC(=O)[C@]12C[C@H](CC(=O)N3CCSCC3)C(=O)N(CCc3ccc(OC)c(OC)c3)C1=C[C@H](C(C)(C)C)O[C@@H]2C	none (no result: V-ATPase pH, Hep lipid drop, aDG glyco act, MPTP inh)
